Square brackets hold non-standard residues; d marks the D form. Peptide text beside a SMILES is read from it. pGlu = O=C1CC[C@@H](C(=O)O)N1; Pip = O=C(O)[C@@H]1CCCCN1; Thz = O=C(O)[C@@H]1CSCN1; Aze = O=C(O)[C@@H]1CCN1

Data on 8 compounds can be found in ChEMBL document CHEMBL1123255, “Synthesis of Pro-Leu-Gly-NH2 analogues modified at the prolyl residue and evaluation of their effects on the receptor binding activity of the central dopamine receptor agonist, ADTN” (J Med Chem, 1986).

Type in all cases: protein assay
The target in test [1] is T1, Dopamine receptor (Bos taurus) (UniProt Q95136+P20288). Put plainly: Compound was tested for enhancement of the binding of [3H]ADTN to dopamine receptors at concentration of 1 nM. An outline of the steps: (§1)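 Bovine caudate homogenized in 50 mM Tris-HCl pH 7.7, centrifuged twice at 40000g, resuspended in 50 mM Tris pH 7.1 with 0.1% ascorbate, 120 mM NaCl, 5 mM KCl, 2 mM CaCl2, 10 μM pargyline. 0.4-0.6 mg protein, 8 nM [3H]ADTN, peptide at 1, 10 or 100 nM; 10 min, 37 °C, triplicate; GF/B filtration, scintillation counting. Specific binding defined with 1 μM (d)-butaclamol; % enhancement over no-drug basal.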

Test [2] concerns the target T1, Dopamine receptor (Bos taurus). Put plainly: Compound was tested for enhancement of the binding of [3H]ADTN to dopamine receptors at concentration of 100 nM. An outline of the steps:
as §1

The target is the same in test [3]. Put plainly: Compound was tested for enhancement of the binding of [3H]-ADTN to dopamine receptors at concentration of 10 nM. An outline of the steps: as §1

Turning to `CC(C)C[C@H](NC(=O)[C@@H]1C=CCN1)C(=O)NCC(N)=O`, the Enhancement in test [1] stood at 12.4%; in test [2], 55%; in test [3], 40%.
In the same order, the values of `CC(C)C[C@H](NC(=O)[C@H]1C=CCN1)C(=O)NCC(N)=O` are 9.5%, 14.4% and 13%.
In the same order, the values of `CC(C)C[C@H](NC(=O)[C@@H]1CCN1)C(=O)NCC(N)=O` (H-[Aze]-Leu-Gly-NH2) are 19%, 42% and 40%.
In the same order, the values of `CC(C)C[C@H](NC(=O)[C@@H]1CCCCN1)C(=O)NCC(N)=O` (H-[Pip]-Leu-Gly-NH2) are 17%, 58.7% and 38.7%.
In the case of `CC(C)C[C@H](NC(=O)[C@@H]1CSCN1)C(=O)NCC(N)=O` (H-[Thz]-Leu-Gly-NH2), the figures for the Enhancement in test [1], in test [2] and in test [3] were 7%, 9.5% and 8.5%, respectively.
In the same order, the values of `CC(C)C[C@H](NC(=O)[C@@H]1CCC(=O)N1)C(=O)NCC(N)=O` ([pGlu]-Leu-Gly-NH2) are 13.5%, 36.4% and 26.5%.
In the same order, the values of `CC(C)C[C@H](NC(=O)[C@@H]1CCCN1)C(=O)NCC(N)=O` (stereo in doubt; 1) are 16%, 46.2% and 28%.
In the same order, the values of `CC(C)C[C@H](NC(=O)[C@@H]1CCCN1)C(=O)NCC(N)=O` (stereo in doubt; 2) are 18%, 33% and 25%.
